Measurements taken from ChEMBL document CHEMBL5058577, “EUbOPEN Chemogenomics Library 2 (Multiplex)” (2022).

System: U2OS
Assay: Multiplex assay against U2OS
Assay type: toxicity, cell-based
Conditions: human
How it was run: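 Cells stained live at seeding with Hoechst33342, BioTracker Green Microtubule Cytoskeleton Dye, MitoTracker Red and Annexin V Alexa Fluor 680 were imaged on a CQ1 microscope at 37°C and 5% CO2 after compound addition. Their classification by CellPathfinder machine-learning gating ran from Hoechst high-intensity objects versus normal cells, to healthy, pyknosed or fragmented nuclei among normal cells, to mitotic or apoptotic among pyknosed cells. Tubulin, mitochondrial-mass and membrane-permeability phenotypes are per cents of healthy-nucleus cells.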

[1] = 12 h, 1 µM, compound concentration 1 uM, replicate 1
[2] = 12 h, 1 µM, compound concentration 1 uM, replicate 2
[3] = 12 h, 10 µM, compound concentration 10 uM, replicate 1
[4] = 12 h, 10 µM, compound concentration 10 uM, replicate 2
[5] = 24 h, 1 µM, compound concentration 1 uM, replicate 1
[6] = 24 h, 1 µM, compound concentration 1 uM, replicate 2
[7] = 24 h, 10 µM, compound concentration 10 uM, replicate 1
[8] = 24 h, 10 µM, compound concentration 10 uM, replicate 2
[9] = 48 h, 1 µM, compound concentration 1 uM, replicate 1
[10] = 48 h, 1 µM, compound concentration 1 uM, replicate 2
[11] = 48 h, 10 µM, compound concentration 10 uM, replicate 1
[12] = 48 h, 10 µM, compound concentration 10 uM, replicate 2

SMILES: Cl.Cl.OCCOCCN1CCN(C(c2ccccc2)c2ccc(Cl)cc2)CC1 (stereo not drawn) [HYDROXYZINE HYDROCHLORIDE]
- Population Apoptotic (%) [1]: 60%
- Population Fragmented Nuclei (%) [1]: 29%
- Population Healthy Nuclei (%) [1]: 61%
- Population Hoechst High Intensity Objects (%) [1]: 0%
- Population Membrane Permeable-Phenotype (%) [1]: 11%
- Population Mitochondria Different-Phenotype (%) [1]: 4%
- Population Mitotic Cells (%) [1]: 40%
- Population Normal (%) [1]: 99%
- Population Pyknosed Nuclei (%) [1]: 9%
- Population Tubulin-Different-Phenotype (%) [1]: 7%
- Total Cell Count [1]: 208
- Population Apoptotic (%) [2]: 80%
- Population Fragmented Nuclei (%) [2]: 13%
- Population Healthy Nuclei (%) [2]: 78%
- Population Hoechst High Intensity Objects (%) [2]: 1%
- Population Membrane Permeable-Phenotype (%) [2]: 9%
- Population Mitochondria Different-Phenotype (%) [2]: 6%
- Population Mitotic Cells (%) [2]: 20%
- Population Normal (%) [2]: 98%
- Population Pyknosed Nuclei (%) [2]: 7%
- Population Tubulin-Different-Phenotype (%) [2]: 8%
- Total Cell Count [2]: 139
- Population Apoptotic (%) [3]: 58%
- Population Fragmented Nuclei (%) [3]: 20%
- Population Healthy Nuclei (%) [3]: 66%
- Population Hoechst High Intensity Objects (%) [3]: 1%
- Population Membrane Permeable-Phenotype (%) [3]: 9%
- Population Mitochondria Different-Phenotype (%) [3]: 10%
- Population Mitotic Cells (%) [3]: 41%
- Population Normal (%) [3]: 98%
- Population Pyknosed Nuclei (%) [3]: 13%
- Population Tubulin-Different-Phenotype (%) [3]: 6%
- Total Cell Count [3]: 316
- Population Apoptotic (%) [4]: 88%
- Population Fragmented Nuclei (%) [4]: 26%
- Population Hoechst High Intensity Objects (%) [4]: 2%
- Population Membrane Permeable-Phenotype (%) [4]: 5%
- Population Mitochondria Different-Phenotype (%) [4]: 7%
- Population Mitotic Cells (%) [4]: 11%
- Population Normal (%) [4]: 97%
- Population Pyknosed Nuclei (%) [4]: 6%
- Population Tubulin-Different-Phenotype (%) [4]: 7%
- Total Cell Count [4]: 141
- Population Apoptotic (%) [5]: 96%
- Population Fragmented Nuclei (%) [5]: 25%
- Population Healthy Nuclei (%) [5]: 63%
- Population Hoechst High Intensity Objects (%) [5]: 1%
- Population Membrane Permeable-Phenotype (%) [5]: 8%
- Population Mitochondria Different-Phenotype (%) [5]: 4%
- Population Mitotic Cells (%) [5]: 4%
- Population Normal (%) [5]: 98%
- Population Pyknosed Nuclei (%) [5]: 10%
- Population Tubulin-Different-Phenotype (%) [5]: 7%
- Total Cell Count [5]: 232
- Population Apoptotic (%) [6]: 77%
- Population Fragmented Nuclei (%) [6]: 9%
- Population Healthy Nuclei (%) [6]: 77%
- Population Hoechst High Intensity Objects (%) [6]: 2%
- Population Membrane Permeable-Phenotype (%) [6]: 5%
- Population Mitochondria Different-Phenotype (%) [6]: 1%
- Population Mitotic Cells (%) [6]: 22%
- Population Normal (%) [6]: 97%
- Population Pyknosed Nuclei (%) [6]: 12%
- Population Tubulin-Different-Phenotype (%) [6]: 1%
- Total Cell Count [6]: 148
- Population Apoptotic (%) [7]: 73%
- Population Fragmented Nuclei (%) [7]: 23%
- Population Healthy Nuclei (%) [7]: 63%
- Population Hoechst High Intensity Objects (%) [7]: 2%
- Population Membrane Permeable-Phenotype (%) [7]: 10%
- Population Mitochondria Different-Phenotype (%) [7]: 8%
- Population Mitotic Cells (%) [7]: 26%
- Population Normal (%) [7]: 97%
- Population Pyknosed Nuclei (%) [7]: 12%
- Population Tubulin-Different-Phenotype (%) [7]: 4%
- Total Cell Count [7]: 359
- Population Apoptotic (%) [8]: 61%
- Population Fragmented Nuclei (%) [8]: 31%
- Population Healthy Nuclei (%) [8]: 60%
- Population Membrane Permeable-Phenotype (%) [8]: 12%
- Population Mitochondria Different-Phenotype (%) [8]: 13%
- Population Mitotic Cells (%) [8]: 38%
- Population Pyknosed Nuclei (%) [8]: 7%
- Population Tubulin-Different-Phenotype (%) [8]: 9%
- Total Cell Count [8]: 168
- Population Apoptotic (%) [9]: 89%
- Population Fragmented Nuclei (%) [9]: 24%
- Population Healthy Nuclei (%) [9]: 62%
- Population Hoechst High Intensity Objects (%) [9]: 2%
- Population Membrane Permeable-Phenotype (%) [9]: 4%
- Population Mitochondria Different-Phenotype (%) [9]: 3%
- Population Mitotic Cells (%) [9]: 10%
- Population Normal (%) [9]: 97%
- Population Pyknosed Nuclei (%) [9]: 13%
- Population Tubulin-Different-Phenotype (%) [9]: 4%
- Total Cell Count [9]: 300
- Population Apoptotic (%) [10]: 90%
- Population Fragmented Nuclei (%) [10]: 14%
- Population Healthy Nuclei (%) [10]: 76%
- Population Membrane Permeable-Phenotype (%) [10]: 5%
- Population Pyknosed Nuclei (%) [10]: 8%
- Population Tubulin-Different-Phenotype (%) [10]: 0%
- Total Cell Count [10]: 230
- Population Apoptotic (%) [11]: 83%
- Population Fragmented Nuclei (%) [11]: 17%
- Population Healthy Nuclei (%) [11]: 68%
- Population Hoechst High Intensity Objects (%) [11]: 2%
- Population Membrane Permeable-Phenotype (%) [11]: 8%
- Population Mitochondria Different-Phenotype (%) [11]: 6%
- Population Mitotic Cells (%) [11]: 16%
- Population Normal (%) [11]: 97%
- Population Pyknosed Nuclei (%) [11]: 13%
- Population Tubulin-Different-Phenotype (%) [11]: 4%
- Total Cell Count [11]: 456
- Population Fragmented Nuclei (%) [12]: 27%
- Population Healthy Nuclei (%) [12]: 64%
- Population Hoechst High Intensity Objects (%) [12]: 5%
- Population Membrane Permeable-Phenotype (%) [12]: 10%
- Population Mitochondria Different-Phenotype (%) [12]: 5%
- Population Normal (%) [12]: 94%
- Population Pyknosed Nuclei (%) [12]: 8%
- Population Tubulin-Different-Phenotype (%) [12]: 5%
- Total Cell Count [12]: 231
